In brackets after ≈: the same amount, converted by molar mass.
Legend:
Format in all cases: functional
Haemophilus influenzae = assay: Antibacterial activity against Haemophilus influenzae ATCC 49247 after 18 hrs by NCCLS agar dilution method; conditions: ATCC 49247, 18 h
Outline: (§1)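 NCCLS agar dilution on Mueller-Hinton agar with 5% sheep blood added to support growth. Drug dilutions 0.12–64 µg/ml. Test agents in 80% DMSO in water, linezolid in 40% water in ethanol. Final inoculum 10^7 CFU/ml, 18 h at 35 °C. MIC read as the lowest concentration with no visible growth.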

Staphylococcus [1] = assay: Ratio of linezolid MIC to compound MIC for methicillin-susceptible coagulase-negative Staphylococcus
Moraxella catarrhalis [2] = assay: Antibacterial activity against Moraxella catarrhalis ATCC 8176 after 18 hrs by NCCLS agar dilution method; conditions: ATCC 8176, 18 h; outline: as §1
Staphylococcus aureus [3] = assay: Antibacterial activity against Staphylococcus aureus ATCC 25923 after 18 hrs by NCCLS agar dilution method; conditions: ATCC 25923, 18 h
Outline: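 Plain Mueller-Hinton agar, agar dilution per NCCLS, concentrations 0.12–64 µg/ml. Test agents in 80% DMSO in water, linezolid in 40% water in ethanol, vancomycin in water. Final inoculum 10^7 CFU/ml, 35 °C for 18 h. MIC = lowest concentration inhibiting visible growth.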

Staphylococcus [4] = assay: Antibacterial activity against methicillin-susceptible coagulase-negative Staphylococcus after 18 hrs by NCCLS agar dilution method
Outline: (§2)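 Clinical isolates were tested by agar dilution on Mueller-Hinton agar with drug dilutions from 0.12 to 64 µg/ml. Test compounds were dissolved in 80% DMSO in water. Final inoculum was 10^7 CFU/ml, incubated at 35 °C for 18 h. MIC was the lowest concentration inhibiting visible growth.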

Staphylococcus aureus [5] = assay: Ratio of linezolid MIC to compound MIC for methicillin-susceptible Staphylococcus aureus
Staphylococcus [6] = assay: Ratio of PH027 MIC to compound MIC for methicillin-susceptible coagulase-negative Staphylococcus
Moraxella catarrhalis [7] = assay: Antibacterial activity against Moraxella catarrhalis clinical isolate 36 after 18 hrs by NCCLS agar dilution method; conditions: clinical isolate 36, 18 h; outline: as §1
Escherichia coli = assay: Antibacterial activity against Escherichia coli ATCC 25922 after 18 hrs by NCCLS agar dilution method; conditions: ATCC 25922, 18 h
Outline: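 Agar dilution per NCCLS on Mueller-Hinton agar, drug dilutions 0.12–64 µg/ml. Linezolid dissolved in 40% water in ethanol, vancomycin in water, test agents in 80% DMSO in water. Inoculum 10^7 CFU/ml (final), incubated 35 °C for 18 h. MIC is the lowest concentration preventing visible growth.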

Moraxella catarrhalis [8] = assay: Antibacterial activity against Moraxella catarrhalis clinical isolate 1 after 18 hrs by NCCLS agar dilution method; conditions: clinical isolate 1, 18 h; outline: as §1
Moraxella catarrhalis [9] = assay: Ratio of linezolid MIC to compound MIC for Moraxella catarrhalis ATCC 8176
Moraxella catarrhalis [10] = assay: Antibacterial activity against Moraxella catarrhalis clinical isolate 138 after 18 hrs by NCCLS agar dilution method; conditions: clinical isolate 138, 18 h; outline: as §1
Moraxella catarrhalis [11] = assay: Antibacterial activity against Moraxella catarrhalis clinical isolate 3447 after 18 hrs by NCCLS agar dilution method; conditions: clinical isolate 3447, 18 h; outline: as §1
Moraxella catarrhalis [12] = assay: Antibacterial activity against Moraxella catarrhalis clinical isolate 255 after 18 hrs by NCCLS agar dilution method; conditions: clinical isolate 255, 18 h; outline: as §1
Staphylococcus aureus [13] = assay: Antibacterial activity against methicillin-resistant Staphylococcus aureus after 18 hrs by NCCLS agar dilution method; outline: as §2
Moraxella catarrhalis [14] = assay: Antibacterial activity against Moraxella catarrhalis clinical isolate 2824 after 18 hrs by NCCLS agar dilution method; conditions: clinical isolate 2824, 18 h; outline: as §1
Moraxella catarrhalis [15] = assay: Antibacterial activity against Moraxella catarrhalis clinical isolate 125 after 18 hrs by NCCLS agar dilution method; conditions: clinical isolate 125, 18 h; outline: as §1
Moraxella catarrhalis [16] = assay: Antibacterial activity against Moraxella catarrhalis clinical isolate 112 after 18 hrs by NCCLS agar dilution method; conditions: clinical isolate 112, 18 h; outline: as §1
Enterococcus [17] = assay: Ratio of PH027 MIC to compound MIC for vancomycin-susceptible Enterococcus
Enterococcus [18] = assay: Antibacterial activity against vancomycin-resistant Enterococcus after 18 hrs by NCCLS agar dilution method; outline: as §2
Streptococcus pneumoniae [19] = assay: Ratio of linezolid MIC to compound MIC for penicillin-resistant Streptococcus pneumoniae
Staphylococcus aureus [20] = assay: Ratio of PH027 MIC to compound MIC for methicillin-susceptible Staphylococcus aureus
Enterococcus [21] = assay: Ratio of PH084 MIC to compound MIC for vancomycin-susceptible Enterococcus
Staphylococcus aureus [22] = assay: Antibacterial activity against methicillin-susceptible Staphylococcus aureus after 18 hrs by NCCLS agar dilution method; outline: as §2
Enterococcus [23] = assay: Antibacterial activity against vancomycin-susceptible Enterococcus after 18 hrs by NCCLS agar dilution method; outline: as §2
Enterococcus [24] = assay: Ratio of linezolid MIC to compound MIC for vancomycin-susceptible Enterococcus
Staphylococcus [25] = assay: Antibacterial activity against methicillin-resistant coagulase-negative Staphylococcus after 18 hrs by NCCLS agar dilution method; outline: as §2
Streptococcus pneumoniae [26] = assay: Antibacterial activity against penicillin-resistant Streptococcus pneumoniae after 18 hrs by NCCLS agar dilution method
Outline: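 Agar dilution was run on Mueller-Hinton agar supplemented with 5% sheep blood, with drug dilutions from 0.12 to 64 µg/ml. Test compounds were dissolved in 80% DMSO in water. Final inoculum was 10^7 CFU/ml, incubated at 35 °C for 18 h. MIC was the lowest concentration preventing visible growth.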

Streptococcus pneumoniae [27] = assay: Ratio of PH084 MIC to compound MIC for penicillin-resistant Streptococcus pneumoniae
Staphylococcus [28] = assay: Ratio of PH084 MIC to compound MIC for methicillin-susceptible coagulase-negative Staphylococcus
Staphylococcus aureus [29] = assay: Antibacterial activity against Staphylococcus aureus ATCC 25923 after 18 hrs by […] in presence of human plasma; conditions: ATCC 25923, Plasma
Outline: (§3)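 To gauge plasma protein binding and/or plasma instability, MIC was determined in Mueller-Hinton broth containing 50% human plasma. Linezolid served as a reference agent. Ratio compares this MIC with the MIC obtained without plasma.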

Streptococcus pneumoniae [30] = assay: Ratio of PH027 MIC to compound MIC for penicillin-resistant Streptococcus pneumoniae
Staphylococcus aureus [31] = assay: Ratio of PH084 MIC to compound MIC for methicillin-susceptible Staphylococcus aureus
Staphylococcus aureus [32] = assay: Ratio of MIC for Staphylococcus aureus ATCC 25923 to MIC for Staphylococcus aureus ATCC 25923 in presence of human plasma; outline: as §3

SMILES	MIC (Haemophilus influenzae)	MIC (Moraxella catarrhalis [2])	MIC (Staphylococcus aureus [3])	MIC (Staphylococcus [4])	MIC (Moraxella catarrhalis [7])	MIC (Escherichia coli)	MIC (Moraxella catarrhalis [8])	Ratio (Moraxella catarrhalis [9])	MIC (Moraxella catarrhalis [10])	MIC (Moraxella catarrhalis [11])	MIC (Moraxella catarrhalis [12])	MIC (Staphylococcus aureus [13])	MIC (Moraxella catarrhalis [14])	MIC (Moraxella catarrhalis [15])	MIC (Moraxella catarrhalis [16])	MIC (Enterococcus [18])	MIC (Staphylococcus aureus [22])	MIC (Enterococcus [23])	MIC (Staphylococcus [25])	MIC (Streptococcus pneumoniae [26])	further results
O=C(NCC(=O)N1CCN(c2ccc(N3C[C@H](Cn4ccnn4)OC3=O)cc2F)CC1)c1ccc([N+](=O)[O-])o1	8 µg/mL (≈ 14.7 µM)	1 µg/mL (≈ 1.84 µM)	< 0.25 µg/mL	0.06 µg/mL (≈ 0.111 µM)	1 µg/mL (≈ 1.84 µM)	> 64 µg/mL	1 µg/mL (≈ 1.84 µM)	8	1 µg/mL (≈ 1.84 µM)	1 µg/mL (≈ 1.84 µM)	1 µg/mL (≈ 1.84 µM)	0.06 µg/mL (≈ 0.111 µM)	1 µg/mL (≈ 1.84 µM)	1 µg/mL (≈ 1.84 µM)	1 µg/mL (≈ 1.84 µM)	0.25 µg/mL (≈ 0.461 µM)	0.06 µg/mL (≈ 0.111 µM)	0.25 µg/mL (≈ 0.461 µM)	0.06 µg/mL (≈ 0.111 µM)	< 0.25 µg/mL	Ratio (Staphylococcus [1]): 4; Ratio (Staphylococcus aureus [5]): 4; Ratio (Staphylococcus [6]): 4; Ratio (Enterococcus [17]): 4; Ratio (Streptococcus pneumoniae [19]): 4; Ratio (Staphylococcus aureus [20]): 4; Ratio (Enterococcus [21]): 4; Ratio (Enterococcus [24]): 4; Ratio (Streptococcus pneumoniae [27]): 4; Ratio (Staphylococcus [28]): 4; MIC (Staphylococcus aureus [29]): < 0.25 µg/mL; Ratio (Streptococcus pneumoniae [30]): 4; Ratio (Staphylococcus aureus [31]): 4
Cc1cn(C[C@H]2CN(c3ccc(N4CCN(C(=O)CNC(=O)c5cc([N+](=O)[O-])cc([N+](=O)[O-])c5)CC4)c(F)c3)C(=O)O2)nn1	> 16 µg/mL	1 µg/mL (≈ 1.64 µM)	2 µg/mL (≈ 3.27 µM)	1 µg/mL (≈ 1.64 µM)	1 µg/mL (≈ 1.64 µM)	> 64 µg/mL	1 µg/mL (≈ 1.64 µM)	8	1 µg/mL (≈ 1.64 µM)	0.5 µg/mL (≈ 0.818 µM)	0.5 µg/mL (≈ 0.818 µM)	1 µg/mL (≈ 1.64 µM)	1 µg/mL (≈ 1.64 µM)	0.5 µg/mL (≈ 0.818 µM)	0.5 µg/mL (≈ 0.818 µM)	2 µg/mL (≈ 3.27 µM)	1 µg/mL (≈ 1.64 µM)	1 µg/mL (≈ 1.64 µM)	1 µg/mL (≈ 1.64 µM)	0.25 µg/mL (≈ 0.409 µM)	MIC (Staphylococcus aureus [29]): 8 µg/mL; Ratio (Staphylococcus aureus [32]): 4
Cc1cn(C[C@H]2CN(c3ccc(N4CCN(C(=O)CNC(=O)c5ccc([N+](=O)[O-])o5)CC4)c(F)c3)C(=O)O2)nn1	2 µg/mL (≈ 3.59 µM)	0.5 µg/mL (≈ 0.898 µM)	< 0.25 µg/mL	0.06 µg/mL (≈ 0.108 µM)	1 µg/mL (≈ 1.8 µM)	16 µg/mL (≈ 28.8 µM)	1 µg/mL (≈ 1.8 µM)	16	1 µg/mL (≈ 1.8 µM)	1 µg/mL (≈ 1.8 µM)	1 µg/mL (≈ 1.8 µM)	0.06 µg/mL (≈ 0.108 µM)	1 µg/mL (≈ 1.8 µM)	1 µg/mL (≈ 1.8 µM)	1 µg/mL (≈ 1.8 µM)	0.5 µg/mL (≈ 0.898 µM)	0.06 µg/mL (≈ 0.108 µM)	0.25 µg/mL (≈ 0.449 µM)	0.06 µg/mL (≈ 0.108 µM)	< 0.25 µg/mL	Ratio (Staphylococcus [1]): 4; Ratio (Staphylococcus aureus [5]): 4; Ratio (Staphylococcus [6]): 4; Ratio (Enterococcus [17]): 4; Ratio (Streptococcus pneumoniae [19]): 4; Ratio (Staphylococcus aureus [20]): 4; Ratio (Enterococcus [21]): 4; Ratio (Enterococcus [24]): 4; Ratio (Streptococcus pneumoniae [27]): 4; Ratio (Staphylococcus [28]): 4; MIC (Staphylococcus aureus [29]): < 0.25 µg/mL; Ratio (Streptococcus pneumoniae [30]): 4; Ratio (Staphylococcus aureus [31]): 4
O=C(NCC(=O)N1CCN(c2ccc(N3C[C@H](Cn4ccnn4)OC3=O)cc2F)CC1)c1cc([N+](=O)[O-])cc([N+](=O)[O-])c1	16 µg/mL (≈ 26.8 µM)	0.5 µg/mL (≈ 0.837 µM)	1 µg/mL (≈ 1.67 µM)	0.5 µg/mL (≈ 0.837 µM)	0.25 µg/mL (≈ 0.418 µM)	> 64 µg/mL	0.25 µg/mL (≈ 0.418 µM)	16	0.25 µg/mL (≈ 0.418 µM)	0.25 µg/mL (≈ 0.418 µM)	0.25 µg/mL (≈ 0.418 µM)	0.5 µg/mL (≈ 0.837 µM)	0.25 µg/mL (≈ 0.418 µM)	0.25 µg/mL (≈ 0.418 µM)	0.25 µg/mL (≈ 0.418 µM)	1 µg/mL (≈ 1.67 µM)	0.5 µg/mL (≈ 0.837 µM)	0.5 µg/mL (≈ 0.837 µM)	0.5 µg/mL (≈ 0.837 µM)	0.25 µg/mL (≈ 0.418 µM)	MIC (Staphylococcus aureus [29]): 16 µg/mL; Ratio (Staphylococcus aureus [32]): 16

Reference: ChEMBL document CHEMBL2412955, “Synthesis and antibacterial activities of N-substituted-glycinyl 1H-1,2,3-triazolyl oxazolidinones” (2013)
